This note sets out measurements from ChEMBL document CHEMBL4229360, “Antimalarial agents against both sexual and asexual parasites stages: structure-activity relationships and biological studies of the Malaria Box compound 1-[5-(4-bromo-2-chlorophenyl)furan-2-yl]-N-[(piperidin-4-yl)methyl]methanamine (MMV019918) and analogues” (Eur J Med Chem, 2018).

The test system of series [1] is Plasmodium falciparum. Briefly: Antiplasmodial activity against chloroquine-resistant Plasmodium falciparum W2 after 72 hrs by lactate dehydrogenase assay. The series is classed as functional, organism-based. The conditions noted are these: W2, 72 h. In a few lines:
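Asynchronous blood-stage cultures at 1–1.5% parasitemia and 1% final hematocrit in human A+ RBCs, RPMI 1640 with 1% AlbuMax, hypoxanthine, HEPES and glutamine. Serial dilutions from DMSO stocks, final DMSO <1%. Incubated 72 h at 37 °C under 1% O₂/5% CO₂. IC50 is the mean of ≥3 experiments in duplicate.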

Series [2] in a line: Cytotoxicity against mouse NIH/3T3 cells after 24 hrs by neutral red uptake assay. The series is classed as cell-based, NIH3T3. The following applies: read-out: TC50. Put shortly:
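NIH3T3 cells exposed for 24 h; viability by neutral red uptake. Mean of three experiments, six replicates each.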

For series [3], the system named is Plasmodium falciparum. Briefly: Antiplasmodial activity against gametocytes of Plasmodium falciparum NF54 infected in Anopheles mosquitoes assessed as decrease in infection prevalance measured at baseline infection intensity of 30 oocysts/midgut pre-treated with compound for 24 hrs before feeding and measured 8 days post infection by standard membrane feeding assay. The series is classed as functional, organism-based. In a few lines: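 NF54-HGL luciferase-reporter gametocytes were pre-incubated with compound for 24 h, then membrane-fed to Anopheles mosquitoes. Infection was read by luminescence 8 d post-infection, with 24 mosquitoes analysed per feed and each feed done in duplicate. IC50 was derived for infection intensity and for prevalence at a baseline of 30 oocysts/midgut.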

The test system of series [4] is Plasmodium berghei. Briefly: Antimalarial activity against liver stage form of mCherry expressing Plasmodium berghei ANKA sporozoites infected in mouse primary hepatocytes assessed as reduction in parasite size at 0.0625 to 4 uM administered 2 hrs post infection and measured after 48 hrs post infection with medium change at 24 hrs post infection by fluorescent microscopic analysis. The series is classed as functional, organism-based. In a few lines:
(§1)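 Parasite number and size in unfixed cells by automated microscopy at 48 hpi. Detached cells collected at 65 hpi, counted by fluorescence microscopy, expressed as % of 48 h parasite number. n = 4; one-way ANOVA with Dunnett's test.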

Series [5] relates to Plasmodium berghei. Briefly: Antimalarial activity against liver stage form of mCherry expressing Plasmodium berghei ANKA sporozoites infected in mouse primary hepatocytes assessed as inhibition of detached cell formation rate at 0.0625 to 4 uM administered 2 hrs post infection and measured after 48 hrs post infection with medium change at 24 hrs post infection by fluorescent microscopic analysis. In kind it is functional, organism-based. Put shortly: as §1

The nature of series [6]: Cardiotoxicity in Langendorff perfused Wistar rat heart assessed as reduction of left ventricular pressure. The series is classed as toxicity, tissue-based.
Series [7] can be described thus: Cardiotoxicity in Langendorff perfused Wistar rat heart assessed as frequency of heart rate at 0.1 uM by electrocardiography (reference value: 247.05 to 275.90 bpm). In kind it is toxicity, tissue-based.
Series [8] can be described thus: Cardiotoxicity in Langendorff perfused Wistar rat heart assessed as frequency of heart rate at 10 uM by electrocardiography (reference value: 247.05 to 275.90 bpm). The series is classed as toxicity, tissue-based.
The nature of series [9]: Cardiotoxicity in Langendorff perfused Wistar rat heart assessed as PQ interval time at 0.1 uM by electrocardiography (reference value: 41.13 to 42.63 milliseconds). In kind it is toxicity, tissue-based.
The nature of series [10]: Cardiotoxicity in Langendorff perfused Wistar rat heart assessed as PQ interval time at 3 uM by electrocardiography (reference value: 41.13 to 42.63 milliseconds). The series is classed as toxicity, tissue-based.
Series [11] in a line: Cardiotoxicity in Langendorff perfused Wistar rat heart assessed as PQ interval time at 10 uM by electrocardiography (reference value: 41.13 to 42.63 milliseconds). In kind it is toxicity, tissue-based.
A short description of series [12]: Cardiotoxicity in Langendorff perfused Wistar rat heart assessed as QRS interval time at 3 uM by electrocardiography (reference value: 13.31 to 14.35 milliseconds). In kind it is toxicity, tissue-based.
In series [13] the target is T1, Phosphoethanolamine N-methyltransferase (Plasmodium falciparum, UniProt Q8IDQ9).
T1 sequence (Q8IDQ9 whole entry): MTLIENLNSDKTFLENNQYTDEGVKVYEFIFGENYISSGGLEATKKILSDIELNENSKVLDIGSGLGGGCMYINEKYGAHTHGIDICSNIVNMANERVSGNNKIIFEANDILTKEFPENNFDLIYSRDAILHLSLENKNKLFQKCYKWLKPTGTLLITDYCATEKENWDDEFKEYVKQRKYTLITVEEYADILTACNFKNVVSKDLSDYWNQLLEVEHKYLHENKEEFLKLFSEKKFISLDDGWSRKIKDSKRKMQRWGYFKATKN
Briefly: Inhibition of plasmodium falciparum phosphoethanolamine N-methyltransferase expressed in Escherichia coli using phosphoethanolamine as substrate and [methyl-14C] SAM by radiochemical assay. In a few lines: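 Recombinant PfPMT purified from E. coli, 2 μg per 100 μL reaction. Buffer 0.1 M HEPES-KOH pH 8.0, 2 mM Na2EDTA, 10% glycerol, 5% DMSO, with 30 μM SAM (100 nCi [methyl-14C]SAM) and 55 μM phosphoethanolamine; radiochemical read-out.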

Series [14] concerns the target T2, Voltage-dependent L-type calcium channel subunit alpha-1C (Rattus norvegicus, UniProt P22002). The series can be described thus: Inhibition of CaV1.2 channel in rat tail artery myocytes assessed as reduction in Ba2+ current at -50 mV holding potential by whole-cell patch-clamp assay. The series is classed as cell-based. In a few lines: (§2)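 Freshly isolated rat tail artery smooth muscle cells (collagenase digestion), whole-cell patch clamp at 20–22 °C. External solution: 5 mM Ba2+, 30 mM TEA; Cs+-based internal solution, pH 7.4. Currents from 250-ms pulses to 0 mV from Vh −50 mV at 0.067 Hz, after 7–10 min stabilisation. Leak corrected with 10 μM nifedipine. Peak current as % of control; n = 3–6 cells from ≥3 animals.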
(The patch-clamp technique gives a direct electrical read-out from membranes.)

Series [15] deals with T2, Voltage-dependent L-type calcium channel subunit alpha-1C. Briefly: Inhibition of CaV1.2 channel in rat tail artery myocytes assessed as reduction in Ba2+ current at 30 uM at -50 mV holding potential by whole-cell patch-clamp assay. The series is classed as cell-based. Put shortly: as §2

Active and inactive are the calls of the source. The calls are words filed in the database; no cut-off is given here.

T2 sequence (P22002 whole entry): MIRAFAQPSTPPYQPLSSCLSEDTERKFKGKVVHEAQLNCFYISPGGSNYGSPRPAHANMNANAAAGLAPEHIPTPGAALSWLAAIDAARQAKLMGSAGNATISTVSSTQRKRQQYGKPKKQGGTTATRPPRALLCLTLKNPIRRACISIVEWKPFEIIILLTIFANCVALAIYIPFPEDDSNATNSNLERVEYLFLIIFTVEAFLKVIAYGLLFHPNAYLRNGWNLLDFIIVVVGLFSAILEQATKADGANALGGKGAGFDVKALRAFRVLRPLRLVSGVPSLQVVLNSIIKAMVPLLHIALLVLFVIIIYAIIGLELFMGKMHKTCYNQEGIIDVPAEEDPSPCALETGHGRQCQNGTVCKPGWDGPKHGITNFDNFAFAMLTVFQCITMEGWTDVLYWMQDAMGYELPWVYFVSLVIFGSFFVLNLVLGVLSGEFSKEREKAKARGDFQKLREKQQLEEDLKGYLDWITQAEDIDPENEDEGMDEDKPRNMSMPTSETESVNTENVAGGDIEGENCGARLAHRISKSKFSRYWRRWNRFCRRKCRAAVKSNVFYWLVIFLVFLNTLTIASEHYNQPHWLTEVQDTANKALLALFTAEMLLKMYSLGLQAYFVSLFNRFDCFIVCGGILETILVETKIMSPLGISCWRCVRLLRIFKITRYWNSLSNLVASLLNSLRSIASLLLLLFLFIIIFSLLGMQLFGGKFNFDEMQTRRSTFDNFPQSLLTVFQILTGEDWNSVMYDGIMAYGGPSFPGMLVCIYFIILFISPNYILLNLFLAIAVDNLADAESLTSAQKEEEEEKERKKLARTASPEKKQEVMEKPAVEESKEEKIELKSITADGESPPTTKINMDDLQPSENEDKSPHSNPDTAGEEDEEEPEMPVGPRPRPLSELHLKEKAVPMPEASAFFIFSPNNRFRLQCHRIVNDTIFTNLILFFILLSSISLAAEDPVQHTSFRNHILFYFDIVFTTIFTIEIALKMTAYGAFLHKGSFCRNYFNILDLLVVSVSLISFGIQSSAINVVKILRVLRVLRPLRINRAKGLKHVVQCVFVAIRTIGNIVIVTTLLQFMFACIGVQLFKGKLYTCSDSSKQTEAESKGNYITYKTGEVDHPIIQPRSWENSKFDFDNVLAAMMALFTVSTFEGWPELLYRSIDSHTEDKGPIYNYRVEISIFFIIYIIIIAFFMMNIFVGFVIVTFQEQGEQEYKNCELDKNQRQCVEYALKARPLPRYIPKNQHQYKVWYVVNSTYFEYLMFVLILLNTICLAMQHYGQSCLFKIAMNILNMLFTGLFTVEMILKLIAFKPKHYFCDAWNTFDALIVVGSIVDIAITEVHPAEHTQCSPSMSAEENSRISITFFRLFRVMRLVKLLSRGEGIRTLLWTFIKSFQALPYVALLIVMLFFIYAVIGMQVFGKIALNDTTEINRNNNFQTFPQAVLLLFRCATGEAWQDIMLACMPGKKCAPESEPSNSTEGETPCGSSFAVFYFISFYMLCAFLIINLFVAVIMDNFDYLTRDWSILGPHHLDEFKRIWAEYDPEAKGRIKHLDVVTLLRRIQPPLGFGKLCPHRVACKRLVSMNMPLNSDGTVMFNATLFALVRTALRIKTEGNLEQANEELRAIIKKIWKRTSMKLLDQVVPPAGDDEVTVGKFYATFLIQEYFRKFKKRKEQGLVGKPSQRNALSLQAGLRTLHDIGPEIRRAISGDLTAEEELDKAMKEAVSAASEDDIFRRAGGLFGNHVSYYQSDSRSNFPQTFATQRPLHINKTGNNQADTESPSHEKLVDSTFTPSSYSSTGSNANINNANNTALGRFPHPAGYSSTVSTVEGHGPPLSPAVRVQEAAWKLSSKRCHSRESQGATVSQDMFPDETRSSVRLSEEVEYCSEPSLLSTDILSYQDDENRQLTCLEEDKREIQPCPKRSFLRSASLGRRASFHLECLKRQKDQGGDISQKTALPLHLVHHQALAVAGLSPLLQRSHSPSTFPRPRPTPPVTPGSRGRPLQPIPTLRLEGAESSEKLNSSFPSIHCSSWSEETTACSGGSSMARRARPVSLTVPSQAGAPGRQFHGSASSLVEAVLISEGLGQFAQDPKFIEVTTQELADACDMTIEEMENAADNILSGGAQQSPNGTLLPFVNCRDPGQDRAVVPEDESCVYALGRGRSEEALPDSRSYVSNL

Take `Clc1ccc(-c2ccc(CNCC3CCNCC3)o2)c(-c2ccccc2)c1`: the IC50 (usually the concentration needed to halve the response being measured) amounted to 2.4 µM in series [1], 0.83 µM in series [3], 44.3 µM in series [13] and 3.3 µM in series [14]. Moreover, the CC50 at 24 h in [2] came out at 20 µM. Besides, the outcome in [4] and in series [5] was inactive. The Activity result in series [6] is “Dose-dependent effect”; in series [7], 276.19 bpm; in series [8], 259.41 bpm. Besides, the Time in [9] turned out to be 41.24 ms; in [10], 45.47 ms; in series [11] it was 65.08 ms; in series [12] it was 14.65 ms. The “inhibition (INH)” value in series [14] (rat) was “Dose-dependent effect”; in series [15], “Active”.
